Most compounds without a hit are left out; they make up all but 4.2% or so of the library.
HDAC3 inh = human HDAC3 inhibition; O15379; recombinant HDAC3, fluorogenic peptide/trypsin coupled, fluorescence; inhibition, % at 8.3 µM; actives 0.15% (n = 320,000); in the data active = inhibition above about 26%, passing the limit was not always enough; inconclusive = no clear call, values can overlap the other calls
AHR activator = human AHR activation. P35869. AHR-responsive luciferase reporter cells, luminescence. activation, % at 5 µM. actives 2.5% (n = 320,000). AID 2796; in the data active = activation above about 47%;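 note: 0% = vehicle wells and 100% = reference agonist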
FXN GAA850 act = activators of GAA850 frataxin (FXN) promoter; AID 540364; activation, % at 6 µM; HEK293 lucGAA850 FXN promoter luciferase reporter, 24 h; percent of 10 µM SAHA response; actives 0.56% (n = 360,000);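 active = activation above the average of all compounds screened plus 3 SD, cutoff fixed separately per campaign, cut at about 7.5% in these data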;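 note: 0% = DMSO wells and 100% = 10 µM SAHA wells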
SENP1 FRET inh = inhibitors of human SENP1 SUMO protease catalytic domain; recombinant SENP1 catalytic domain, CyPet-SUMO1-YPet FRET cleavage; inhibition, % at 10 µM; actives 0.21% (n = 360,000);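 active = inhibition at least 30% at 10 µM, raw YFP signal under a set limit, fluorescence ratio 0.5 to 1.5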;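 note: 0% = enzyme with DMSO and 100% = no enzyme wells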
Target sequence (Q9P0U3 419-644 limits assumed): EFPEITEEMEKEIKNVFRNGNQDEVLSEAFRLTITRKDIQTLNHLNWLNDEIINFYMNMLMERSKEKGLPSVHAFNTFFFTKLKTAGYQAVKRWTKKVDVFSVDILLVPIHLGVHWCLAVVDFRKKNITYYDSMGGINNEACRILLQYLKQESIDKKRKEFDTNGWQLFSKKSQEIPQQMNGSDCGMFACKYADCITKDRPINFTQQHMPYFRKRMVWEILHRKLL
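System: Recombinant human SENP1 catalytic domain, His6-tagged | Incubation: Enzyme reaction for 50 min at room temperature, dark | Medium: Tris pH 8 with BME, BSA, NP40 and catalase | Also added: 25 nM SUMO1 FRET substrate | Compound: 10 µM single point, 0.5% DMSO | Measured by: FRET fluorescence in CFP and YFP emission channels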
PfM18AAP inh-1 = blocks P. falciparum M18 aspartyl aminopeptidase. recombinant PfM18AAP, H-Glu-NHMec fluorogenic cleavage. inhibition, % at 7.35 µM. actives 1.2% (n = 290,000);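 active = inhibition above the campaign mean inhibition over all tested compounds plus 3 SD, cut at about 28% in these data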;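 note: 0% = plate median of test compound wells and 100% = 2 mM ZnCl2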
CTSL1 counter-1 = blocks F. hepatica cathepsin L1 in PFM18AAP counter-screen | recombinant F. hepatica cathepsin L1, Z-Leu-Arg-MCA fluorescence | actives 0.49% (n = 300,000) | inhibition, % at 5.96 µM;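 active = inhibition above the mean of all tested compounds plus 3 SD, set per screening campaign, cut at about 17% in these data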;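 note: 0% = plate median of test compound wells and 100% = 1 µM Z-Phe-Ala-diazomethylketone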
PfM18AAP inh-2 = confirmation of Plasmodium falciparum M18 aspartyl aminopeptidase inhibitors; AID 2170; shares compounds with PfM18AAP inh-1; inhibition, % at 7.35 µM; recombinant PfM18AAP, H-Glu-NHMec fluorogenic cleavage; actives 28% (n = 2,400);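 active = mean inhibition over replicate wells above the hit cutoff set for the earlier primary screen, cut at about 29% in these data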;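 note: 0% = median of test compound wells and 100% = 2 mM ZnCl2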
CTSL1 counter-2 = Cathepsin L (human) inhibition, confirmation | shares compounds with PfM18AAP inh-1 | purified cathepsin L1, Z-Leu-Arg-MCA fluorescence | inhibition, % at 5.96 µM | 2,400 tested, under 10 active | AID 2178;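 active = average inhibition across replicates above the hit cutoff set in the earlier primary screen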;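 note: 0% = median of test compound wells and 100% = Z-Phe-Ala-diazomethylketone 1 µM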
Target sequence (P07711 whole entry, looked up): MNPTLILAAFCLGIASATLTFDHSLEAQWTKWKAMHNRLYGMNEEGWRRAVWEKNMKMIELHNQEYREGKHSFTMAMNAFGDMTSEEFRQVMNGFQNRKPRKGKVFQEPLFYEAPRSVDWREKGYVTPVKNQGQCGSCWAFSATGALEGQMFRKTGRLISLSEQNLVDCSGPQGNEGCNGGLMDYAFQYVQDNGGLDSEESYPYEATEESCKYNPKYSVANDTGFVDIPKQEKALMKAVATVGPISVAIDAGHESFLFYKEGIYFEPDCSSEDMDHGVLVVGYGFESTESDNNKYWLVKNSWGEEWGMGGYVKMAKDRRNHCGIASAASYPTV
Active calls of the source: *; ? = inconclusive; . = not tested or not shown.

SMILES	HDAC3 inh	AHR activator	FXN GAA850 act	SENP1 FRET inh	PfM18AAP inh-1	CTSL1 counter-1	PfM18AAP inh-2	CTSL1 counter-2
Oc1ccc(-c2csc(Nc3ccccn3)n2)cc1	2	27	4	2	15	8	.	.
COc1ccc(S(=O)(=O)N2CCC(NC(=O)c3cccnc3)CC2)cc1	-1	-1	1	1	-4	1	.	.
Cn1cnnc1SCC(=O)c1ccc(O)c(O)c1	0	2	3	1	53*	-1	35*	3
COc1ccc(C(=O)N2CCOC2CNC(=O)C(=O)NCc2ccccn2)cc1 (stereo unspecified)	.	.	2	-4	.	.	.	.
CCOc1cc(C(=O)NC(=S)Nn2cnnc2)cc(OCC)c1OCC	10	-1	1	2	75*	1	75*	-2
C/C(=N\NC(=O)CC#N)c1ccc(Oc2ccccc2)cc1	3	11	0	1	33*	4	-28	2
CC(C)c1ccc(C2CC(=O)N3CN(C)CSC3=C2C#N)cc1 (stereo unspecified)	1	9	0	-15	18	-1	.	.
O=C(CSc1ccccn1)N1CCN(c2ccc(Cl)cc2)CC1	1	0	-1	-18	33*	-2	-30	0
COc1cccc(/C=N/c2sc(Cc3ccccc3)c(C)c2C(N)=O)c1O	-8	18	1	-28	34*	1	-24	-5
COc1cc(/C=C2\CC/C(=C\c3cc(OC)c(OC)c(OC)c3)C2=O)cc(OC)c1OC	0	1	4	-29	-18	0	.	.
CCOc1cc(C(=O)Nn2cnnc2)cc(OCC)c1OCC	-3	1	1	3	35*	-4	24	1
Cc1cc(SCC(=O)NCCN2C(=O)CSC2=O)nc2c(C)cccc12	2	30	3	1	-10	0	.	.
O=C(O)CCCC(=O)Nc1ccccc1SCCS(=O)(=O)c1ccc(Cl)cc1	0	.	1	-1	35*	.	-21	1
COc1ccc(OC)c(NS(=O)(=O)c2ccc3c(c2)C(C)(C)C(=O)N3C)c1	0	0	1	0	10	-3	.	.
Cc1cc(C)nc(SCNC(=O)c2ccc(F)cc2)n1	1	2	0	3	50*	0	-18	5
COc1ccc2ccccc2c1C1CC(=O)N2CN(C)CSC2=C1C#N (stereo unspecified)	10	3	2	2	26	-3	.	.
COc1cc(Cl)c(C)cc1NC(=S)NN	6	17	-2	4	32*	1	21	-6
CCOC(=O)C(/C(C)=N/NC(=O)C1CC1c1ccccc1)C(C)C (stereo unspecified)	-3	2	2	2	0	-3	.	.
O=C(c1cnn(C(=O)COc2ccccc2F)c1)c1cc(F)ccc1O	-7	6	2	-7	43*	-8	-15	-10
O=C(NCc1ccccn1)C(=O)N/N=C/c1ccc2c(c1)OCO2	16	9	-1	2	37*	0	-25	7
CCNC(=S)NNc1nc(N2CCCCC2)nc(N2CCOCC2)n1	11	3	-1	4	44*	1	20	-8
FC(F)(F)c1ccccc1NC(=S)NN=C1CCCCCC1	8	19	.	.	39*	1	-23	-1
Cc1ccc2oc(=O)c(/C=C(\O)c3cccs3)nc2c1	2	30	6	-1	37*	2	29*	1
COC(=O)c1cc(S(=O)(=O)N2CCOCC2)c(Cl)cc1N1CCOCC1	7	2	-2	1	-7	1	.	.
Cc1ccc(NS(=O)(=O)c2cc(NC(=O)c3ccc4c(c3)NC(=O)CS4)ccc2Cl)c(C)c1	16	54*	4	2	32*	-4	-24	-10
SMILES	HDAC3 inh	AHR activator	FXN GAA850 act	SENP1 FRET inh	PfM18AAP inh-1	CTSL1 counter-1	PfM18AAP inh-2	CTSL1 counter-2
Cn1c(-c2ccc(Cl)nc2)nc2ccccc21	-13	0	1	1	34*	-1	-51	-3
COc1ccc(C2CC=C(C(C)=O)CN2S(=O)(=O)c2ccc(Cl)cc2)cc1 (stereo unspecified)	.	.	.	0	.	.	.	.
CC1(C)Cc2c(c(N3CCOCC3)nc3sc4c(NN)ncnc4c23)CS1	5	3	3	-61	33*	6	-7	3
COc1ccc(Oc2nc(C)cc(C)c2C#N)cc1	2	22	1	-27	-1	-2	.	.
Cc1ccc(C(=O)n2cnnc2N)cc1	44*	10	-1	5	41*	-4	47*	-3
O=C(c1cc2cc(F)ccc2[nH]1)N1CCN(Cc2ccc3c(c2)OCO3)CC1	7	18	1	-1	8	-1	.	.
COc1cccc(C2c3[nH]c4ccccc4c3CCN2C(=O)Cn2cncn2)c1OC (stereo unspecified)	0	14	0	-1	-8	3	.	.
O=S(=O)(NNc1ccc(Cl)nn1)c1ccc(F)cc1	5	11	2	-1	69*	2	64*	1
O=C(c1ccc(-n2cncn2)c([N+](=O)[O-])c1)N1CCN(S(=O)(=O)c2ccc(Cl)cc2)CC1	-7	-2	-2	2	2	-2	.	.
CCNC(=S)NNC(=O)CSc1nc2ccccc2n1C	-2	1	1	2	32*	-6	2	-1
O=C(Nc1ccc2c(c1)OCO2)NC1(C(F)(F)F)Oc2ccccc2O1	-8	3	3	-6	57*	1	18	0
Cc1ccc(S(=O)(=O)N2C(=O)CCC2C(=O)Nn2cnnc2)cc1 (stereo unspecified)	5	0	4	-1	66*	-2	32*	-3
C/C(=N\Nc1ccc2nncn2n1)c1ccc(Br)s1	2	78*	-2	2	50*	0	-29	3
Cc1cccc(NC(=O)COc2coc(CN3CCN(c4ccccc4)CC3)cc2=O)c1	4	2	-1	-1	.	2	.	.
Cc1c(NC(=S)N/N=C/c2ccc(O)cc2)c(=O)n(-c2ccccc2)n1C	6	0	0	1	35*	7	6	8
CC(C)CCNC(=O)C1c2ccccc2Oc2ccccc21	8	-4	4	-1	-2	3	.	.
CSc1nc(-c2ccco2)cc(C(F)(F)F)c1C#N	10	-1	1	-2	-15	2	.	.
COC(=O)c1cc(C(=O)Nn2cnnc2)cc([N+](=O)[O-])c1	2	1	0	3	63*	-3	73*	1
Cc1c(C)n(C(=O)CSc2ncn[nH]2)c2ccccc12	5	-4	2	1	83*	-1	52*	6
Cc1ccccc1/C=N/N1C(=O)CSC1=S	9	8	1	1	35*	3	-9	3
NC(=O)c1ccccc1NC(=O)CSc1nc2ccccc2c(=O)[nH]1	3	24	0	0	-1	2	.	.
Cc1cc2c(=O)oc(-c3ccccc3Br)nc2s1	.	.	0	3	17	.	.	.
CN1/C(=C\C(=O)c2cccs2)Sc2ccccc21	4	77*	-1	-16	54*	1	-47	-4

Screens from PubChem.
